# T cruzi growth-1: T. cruzi proliferation inhibition; inhibition, % at 8.34 µM; AID 624255; 5.9% of 77,000 active; T. cruzi beta-gal in NIH3T3, GalScreen luminescence, 90 h;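 active means mean inhibition above about 93%, with at least 55% of replicates each passing it, limit read from the data, passing the limit was not always enough; inconclusive means only one of those two conditions holds; inactive means neither condition holds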
# IDH1 mut inh: inhibitors of human IDH1 R132H; O75874; IDH1 R132H reductase, diaphorase/resazurin fluorescence, 60 min; inhibition, % at 10 µM; 0.18% of 70,000 active; AID 624101; in the data active means inhibition above about 34%; inconclusive means no clear call, values can overlap the other calls; inactive means below about 11%;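 further: 0% = DMSO and 100% = no enzyme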
# KDM4C inh: KDM4C (human) demethylase inhibition; AID 720574; Q9H3R0; inhibition, % at 12.5 µM; GST-KDM4C 2-372, H3K9me3 peptide, LANCE TR-FRET; 0.15% of 96,000 active;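 active means mean replicate inhibition above about 25%, with at least 55% of replicates also reaching it, limit read from the data, passing the limit was not always enough; inconclusive means only one of those two conditions met; inactive means neither condition met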
# Target sequence (Q9H3R0 2-372 limits assumed): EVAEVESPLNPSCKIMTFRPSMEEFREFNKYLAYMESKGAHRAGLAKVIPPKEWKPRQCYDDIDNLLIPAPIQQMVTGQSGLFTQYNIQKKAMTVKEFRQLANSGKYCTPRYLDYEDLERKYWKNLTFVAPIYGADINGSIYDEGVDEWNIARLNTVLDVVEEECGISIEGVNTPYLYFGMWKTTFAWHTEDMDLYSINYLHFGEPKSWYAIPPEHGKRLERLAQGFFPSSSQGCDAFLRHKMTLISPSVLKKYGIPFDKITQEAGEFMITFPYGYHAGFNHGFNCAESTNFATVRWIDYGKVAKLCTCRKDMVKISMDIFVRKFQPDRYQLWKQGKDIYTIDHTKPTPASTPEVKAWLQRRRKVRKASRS
#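 Test system – GST-tagged GASC-1 (JMJD2C) catalytic fragment, aa 2-372 · Medium – HEPES buffer, pH 7.5, plus ascorbate · Reagent – H3K9me3 peptide with Fe(II)/2OG · Compound – one test concentration per compound · Timing – 30 min reaction, 60 min detection, RT · Technique – TR-FRET with Eu antibody and ULight streptavidin, EDTA stop · Read-out basis – inhibition from TR-FRET ratio decrease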
# Pf Dd2 growth: inhibitors of Plasmodium falciparum Dd2 growth | P. falciparum Dd2 growth, SYBR Green, 72 h; hits give low values | activity change, % at 10 µM | 2.3% of 94,000 active | AID 1159554; in the data active means activity change below about -80%; inconclusive means no clear call, values can overlap the other calls
# T cruzi growth-2: blocks T. cruzi growth in NIH3T3 host cells. 72% of 5,600 active. inhibition, % at 8.35 µM. T. cruzi beta-gal in NIH3T3, GalScreen luminescence, 90 h. AID 651739. shares compounds with T cruzi growth-1;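 active means mean replicate inhibition above about 95% and at least 55% of replicates individually reaching it, limit read from the data; inconclusive means only one of the two criteria is met; inactive means neither criterion is met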
# T cruzi growth-3: inhibitors of T. cruzi proliferation; shares compounds with T cruzi growth-1; T. cruzi beta-gal in NIH3T3, GalScreen luminescence, 90 h; inhibition, % at 2.09 µM; 21% of 5,600 active;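 active means mean inhibition above about 95%, with at least 55% of replicates also reaching it, limit read from the data; inconclusive means meets just one of the two conditions; inactive means meets neither condition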;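 further: plate controls were neutral control median for no effect and positive control median for full effect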
# 3T3 cytotox: NIH/3T3 (mouse) viability loss; shares compounds with T cruzi growth-1; NIH/3T3 viability, CellTiter-Glo ATP luminescence, 90 h; cytotoxicity (signal decrease), % at 8.35 µM; 14% of 5,600 active;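 active means mean signal decrease across replicates above about 35% based on untreated-well scatter, with enough replicates individually passing, limit read from the data; inconclusive means no rule stated though some were filed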;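 further: 0% = median of neutral control wells and 100% = median of positive control wells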
# NIH3T3 tox 2: cytotoxicity in mouse NIH/3T3 fibroblasts; shares compounds with T cruzi growth-1; NIH/3T3 viability, CellTiter-Glo ATP luminescence, 90 h; inhibition, % at 24.9 µM; 56% of 5,600 active; AID 651744;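 active means mean loss of cell viability signal at or above a set limit, and enough replicates individually reaching it; inconclusive means meets only the mean limit or only the replicate share; inactive means meets neither condition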;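 further: 0% = median of neutral control wells and 100% = median of positive control wells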
# Starred values were filed as active, the others as inactive; ? = inconclusive; nt = no result given. A selection: hits, their analogues and other compounds. The true share with any hit is near 5.8%.
SMILES,T cruzi growth-1,IDH1 mut inh,KDM4C inh,Pf Dd2 growth,T cruzi growth-2,T cruzi growth-3,3T3 cytotox,NIH3T3 tox 2
CO[C@@H]1CN(C)C(=O)c2ccc(NC(=O)Cc3ccccc3)cc2OC[C@@H](C)N(CCc2ccccc2)C[C@H]1C,99*,0,0,-61,100*,104*,-4,11
CN(CC(=O)O)S(=O)(=O)c1ccc2ccccc2c1,nt,0,nt,nt,nt,nt,nt,nt
COc1ccc(S(=O)(=O)Nc2ccc3c(c2)C(=O)N([C@@H](C)CO)C[C@@H](C)[C@@H](CN(C)S(=O)(=O)c2ccc(OC)cc2)OCCCC[C@@H](C)O3)cc1,100*,2,0,-64,107*,102*,-5,7
CO[C@H]1CN(C)C(=O)c2cc(NC(=O)C3CCCCC3)ccc2OC[C@H](C)NC[C@H]1C,107*,0,0,-5,9,-3,7,4
COC(=O)C(C(CO)Cc1ccc(O)c(OC)c1)C(O)c1ccc(O)c(OC)c1 (configuration not stated),nt,0,nt,nt,nt,nt,nt,nt
COc1ccc(CNC(=O)C[C@H]2C[C@H]3c4cc(N(C)C)ccc4O[C@H]3[C@H](CO)O2)cc1,-45,-1,19,-45,nt,nt,nt,nt
O=C(O)CN(CC(=O)O)S(=O)(=O)c1ccc(Cl)cc1,nt,0,nt,nt,nt,nt,nt,nt
N[C@H]1CC[C@H](CCn2cc(C3CCCCC3)nn2)O[C@@H]1CO,-43,0,-1,-14,nt,nt,nt,nt
COCC(=O)N1[C@@H](C#N)[C@@H](c2ccc(C#CCC3CCCC3)cc2)[C@@H]1CO,?,nt,-1,-21,99*,90,17,103*
C[C@@H]1CN([C@H](C)CO)C(=O)c2cc(NC(=O)Nc3ccc(C(F)(F)F)cc3)ccc2O[C@@H](C)CCCCO[C@H]1CN(C)C(=O)C1CCCCC1,122*,nt,0,-45,102*,117*,16,47*
C[C@@H]1CN([C@H](C)CO)C(=O)c2cc(C#CC3CC3)cnc2O[C@@H]1CN(C)C(=O)Nc1ccccc1,107*,-5,0,-12,53,46,-5,20
O=C(C[C@@H]1C[C@@H]2c3cc(NC(=O)Cc4ccncc4)ccc3O[C@@H]2[C@H](CO)O1)NCc1ccccc1,-2,0,-2,-39,nt,nt,nt,nt
CN1c2ccc(-c3cccc(C#N)c3)cc2[C@H]2[C@H](CCN2C(=O)Cc2ccccn2)[C@H]1CO,102*,nt,2,-38,107*,61,6,16
C[C@@H]1CCCCO[C@H](CN(C)C(=O)Nc2ccc(C(F)(F)F)cc2)[C@H](C)CN([C@@H](C)CO)C(=O)c2cc(NC(=O)Nc3ccc(F)cc3)ccc2O1,111*,nt,2,-76,106*,118*,-8,13
COC(=O)c1c(=O)n(O)c2cc(Cl)c(Cl)cc2[n+]1[O-],nt,0,nt,nt,nt,nt,nt,nt
Cn1c(=O)c2c(nc(NCc3cccnc3)n2Cc2c(F)cccc2Cl)n(C)c1=O,nt,0,nt,nt,nt,nt,nt,nt
O=C(c1cccc(F)c1)N1CC[C@H]2[C@H](CO)Nc3ccc(-c4cccc(F)c4)cc3[C@H]21,26,nt,0,5,nt,nt,nt,nt
CCN(CC(=O)O)S(=O)(=O)c1ccc(Br)cc1,nt,0,nt,nt,nt,nt,nt,nt
O=C(Cc1ccccc1)N1CC[C@H]2[C@H](CO)Nc3ccc(-c4ccccc4)cc3[C@H]21,?,nt,0,12,105*,69,-9,-20
CCc1ccc2[nH]c(C(=O)Nc3ccccc3C(C)CC)cc2c1 (configuration not stated),nt,2,nt,nt,nt,nt,nt,nt
CCC(=O)N1CC[C@H]2[C@@H]1c1cc(C#Cc3ccccc3OC)ccc1N(C)[C@H]2CO,99*,nt,0,-35,110*,76,22,-7
CC(=O)c1cccc(NC(=O)C(C)NS(=O)(=O)c2ccc(F)cc2)c1 (configuration not stated),nt,0,nt,nt,nt,nt,nt,nt
Cc1cccc(S(=O)(=O)N2CCCCN3[C@H](CO)[C@@H](c4ccc(C#CC(C)C)cc4)[C@@H]3C2)c1,118*,nt,1,-28,101*,98*,10,49*
Cc1cccc(-c2ccc([C@@H]3[C@@H](CO)N4CCCCN(Cc5ccncc5)C[C@@H]34)cc2)c1,71,nt,3,4,nt,nt,nt,nt
CC(C)CC#Cc1ccc([C@H]2[C@@H](CO)N3CCCCN(C(=O)Nc4ccccc4)C[C@H]23)cc1,37,nt,-1,-23,nt,nt,nt,nt
SMILES,T cruzi growth-1,IDH1 mut inh,KDM4C inh,Pf Dd2 growth,T cruzi growth-2,T cruzi growth-3,3T3 cytotox,NIH3T3 tox 2
O=C(C[C@@H]1CC[C@@H]2[C@H](COC[C@@H](O)CN2C(=O)Nc2ccc(Cl)cc2)O1)NCCc1ccncc1,119*,nt,0,19,94,80,-14,-8
O=S(=O)(c1ccc(F)cc1)N1C[C@@H]2[C@H](c3ccccc31)[C@H](CO)N2Cc1ccc2c(c1)OCO2,101*,nt,-4,-23,107*,83,29,-3
C[C@@H]1CN([C@H](C)CO)S(=O)(=O)c2ccc(/C=C/c3ccccc3)cc2O[C@H]1CN(C)Cc1cncnc1,107*,-2,-3,-67,98*,85,59*,65*
O=C(Nc1cc(Cl)cc(Cl)c1)N[C@H]1CC[C@H](CCNS(=O)(=O)c2cccc(F)c2)O[C@@H]1CO,112*,0,0,3,108*,7,16,97*
C[C@@H]1CN([C@H](C)CO)C(=O)c2cc(NS(=O)(=O)c3ccc(Cl)cc3)ccc2O[C@@H](C)CCCCO[C@@H]1CN(C)S(=O)(=O)c1ccc(F)cc1,105*,nt,7,-66,104*,109*,-40,10
Cc1oc(-c2ccc(Cl)cc2)cc1COC(=O)Nc1ccccc1,nt,0,nt,nt,nt,nt,nt,nt
COc1ccc(S(=O)(=O)Nc2ccc3c(c2)CC(=O)N([C@@H](C)CO)C[C@@H](C)[C@H](CN(C)Cc2ccccc2)O3)cc1,113*,0,-1,-26,108*,89,16,23
N#C[C@@H]1[C@H](c2ccc(C#CCC3CCCC3)cc2)[C@H](CO)N1C(=O)CN1CCOCC1,?,nt,-2,-41,102*,107*,22,77*
CCOc1ccccc1NC(=O)CSc1nc2sc(C)c(C)c2c(=O)n1-c1ccccc1,nt,0,nt,nt,nt,nt,nt,nt

# High-throughput results as filed in PubChem.
